In assay [1] the target is T1, Quinolone resistance protein NorA (Staphylococcus aureus) (UniProt P0A0J7).
T1 sequence (whole entry): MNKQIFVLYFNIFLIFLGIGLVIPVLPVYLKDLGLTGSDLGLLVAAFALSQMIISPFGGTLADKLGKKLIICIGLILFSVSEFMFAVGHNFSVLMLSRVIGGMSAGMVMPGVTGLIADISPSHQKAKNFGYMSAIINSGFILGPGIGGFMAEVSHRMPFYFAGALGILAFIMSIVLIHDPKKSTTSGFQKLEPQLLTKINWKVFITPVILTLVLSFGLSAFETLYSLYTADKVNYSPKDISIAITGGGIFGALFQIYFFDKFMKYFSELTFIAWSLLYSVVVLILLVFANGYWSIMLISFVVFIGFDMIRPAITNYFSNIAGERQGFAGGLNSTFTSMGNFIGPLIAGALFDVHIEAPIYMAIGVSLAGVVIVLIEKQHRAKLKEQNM
Briefly: Inhibition of NorA efflux pump in Staphylococcus aureus 1199B after 24 hrs by broth checkerboard method.

The target in assay [2] is T1, Quinolone resistance protein NorA (Staphylococcus aureus). As to the kind of experiment: Inhibition of NorA efflux pump in Staphylococcus aureus 1199B assessed as potentiation of ciprofloxacin-induced antimicrobial activity after 24 hrs by broth checkerboard method. The gist of the method:
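Potentiation factor was derived from 24 h, 37 °C checkerboard ciprofloxacin MICs against S. aureus 1199B in Mueller-Hinton broth. Each inhibitor-concentration column was weighted in ascending order: 10 for column 2 (50), adding 10 per column up to 70 for […] (0.8), so that activity at lower inhibitor concentrations counts more.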

Assay [3] has the same target. Briefly: Inhibition of NorA efflux pump in Staphylococcus aureus 1199B assessed as reduction of ciprofloxacin MIC after 24 hrs by broth checkerboard method.
The target is the same in assay [4]. Briefly: Inhibition of NorA efflux pump in Staphylococcus aureus 1199B assessed as reduction in MIC of ciprofloxacin by broth checkerboard method.

The values that follow come from ChEMBL document CHEMBL1154079.

On to `CCN(CC)C(=O)CCCCc1ccc2c(c1)OCO2`, for which the MIC in assay [1] was greater than 100 µg/mL. In assay [2], the PF came out at 20 and the logPF is 1.3. In addition, in assay [3], the fold change (FC) came out at 2. In assay [4], the MEC amounted to 50 µg/mL.

As to `NC(=O)c1ccc(NC(=O)/C=C/C=C/c2ccc3c(c2)OCO3)cc1`, the MIC in assay [1] is greater than 100 µg/mL. Besides, in assay [2], the PF was found to be 60 and the logPF is 1.78. Besides, the fold change (FC) in assay [3] came out at 2. Further, the MEC in assay [4] was found to be 25 µg/mL.

With `O=C(/C=C/C=C/c1ccc2c(c1)OCO2)Nc1cccc(CO)c1`, in assay [1], the MIC is greater than 100 µg/mL. For the same compound, in assay [2], the PF was found to be 60 and the logPF was 1.78. Besides, the fold change (FC) in assay [3] is 2. Moreover, the MEC in assay [4] worked out at 25 µg/mL.

Regarding `O=C(CCCCc1ccc2c(c1)OCO2)N1CCCCC1`, the MIC in assay [1] was greater than 100 µg/mL. In assay [2], the PF amounted to 20 and the logPF is 1.3. Further, in assay [3], the fold change (FC) is 2. Also, the MEC in assay [4] was found to be 50 µg/mL.

In the case of `CCN(CC)C(=O)/C=C/C=C/c1ccc2c(c1)OCO2`, the MIC in assay [1] is greater than 100 µg/mL. Moreover, in assay [2], the PF was 60 and the logPF was determined as 1.78. For the same compound, in assay [3], the fold change (FC) was 2. In addition, in assay [4], the MEC is 25 µg/mL.

Turning to `O=C(/C=C/C=C/c1ccc2c(c1)OCO2)Nc1ccccc1CO`, the MIC in assay [1] was greater than 100 µg/mL. For the same compound, in assay [2], the PF amounted to 60 and the logPF is 1.78. In addition, the fold change (FC) in assay [3] was found to be 2. Moreover, in assay [4], the MEC is 25 µg/mL.

As to `CC(=O)Nc1ccc(NC(=O)/C=C/C=C/c2ccc3c(c2)OCO3)cc1`, the MIC in assay [1] is greater than 100 µg/mL. Moreover, in assay [2], the PF is 260 and the logPF came to 2.42. The fold change (FC) in assay [3] is 4. In addition, in assay [4], the MEC was determined as 25 µg/mL.

As to `CC(=O)Nc1ccccc1NC(=O)CCCCc1ccc2c(c1)OCO2`, the MIC in assay [1] was greater than 100 µg/mL. Moreover, in assay [2], the PF was found to be 20 and the logPF stood at 1.3. Further, the fold change (FC) in assay [3] stood at 2. In addition, the MEC in assay [4] is 50 µg/mL.

As to `CC(C)CCNC(=O)/C=C/C=C/c1ccc2c(c1)OCO2`, in assay [1], the MIC was greater than 100 µg/mL. In addition, in assay [2], the PF stood at 60 and the logPF was 1.78. Moreover, the fold change (FC) in assay [3] is 2. For the same compound, the MEC in assay [4] was 25 µg/mL.

Regarding `O=C(/C=C/C=C/c1ccc2c(c1)OCO2)N1CCCCC1`, the MIC in assay [1] was greater than 100 µg/mL. Further, in assay [2], the PF amounted to 60 and the logPF was 1.78. Further, the MEC in assay [4] stood at 25 µg/mL.

For `O=C(O)c1cn(C2CC2)c2cc(N3CCNCC3)c(F)cc2c1=O`, the MIC in assay [1] came out at 8 µg/mL.

For the compound `CC(C)CNC(=O)/C=C/C=C/c1ccc2c(c1)OCO2`, the MIC in assay [1] is greater than 100 µg/mL. In addition, in assay [2], the PF came out at 60 and the logPF was found to be 1.78. Besides, the fold change (FC) in assay [3] was found to be 2. In addition, the MEC in assay [4] worked out at 25 µg/mL.

Consider `O=C(/C=C/C=C/c1ccc2c(c1)OCO2)Nc1ccc(C(=O)Nc2ccccc2)cc1`, for which, in assay [1], the MIC is greater than 100 µg/mL. Also, in assay [2], the PF was determined as 360 and the logPF stood at 2.56. Besides, the fold change (FC) in assay [3] is 2. In assay [4], the MEC stood at 3.12 µg/mL.

On to `N#Cc1ccc(NC(=O)/C=C/C=C/c2ccc3c(c2)OCO3)cc1`, for which the MIC in assay [1] was greater than 100 µg/mL. In assay [2], the PF turned out to be 60 and the logPF turned out to be 1.78. Further, the fold change (FC) in assay [3] was 2. In addition, the MEC in assay [4] came out at 25 µg/mL.

Turning to `CN1CCN(C(=O)/C=C/C=C/c2ccc3c(c2)OCO3)CC1`, the MIC in assay [1] was greater than 100 µg/mL. Also, in assay [2], the PF amounted to 60 and the logPF is 1.78. Also, the fold change (FC) in assay [3] was 2. Moreover, in assay [4], the MEC is 25 µg/mL.

Turning to `O=C(/C=C/C=C/c1ccc2c(c1)OCO2)Nc1ccccc1`, the MIC in assay [1] is greater than 100 µg/mL. Also, in assay [2], the PF amounted to 140 and the logPF was 2.15. Further, the fold change (FC) in assay [3] was 4. Further, in assay [4], the MEC worked out at 50 µg/mL.

For `CC(C)NC(=O)/C=C/C=C/c1ccc2c(c1)OCO2`, the MIC in assay [1] was greater than 100 µg/mL. Further, the fold change (FC) in assay [3] was 0. In addition, in assay [4], the MEC came to 50 µg/mL.

`O=C(O)/C=C/C=C/c1ccc2c(c1)OCO2`: the MIC in assay [1] is greater than 100 µg/mL. The fold change (FC) in assay [3] turned out to be 0. Further, the MEC in assay [4] amounted to 50 µg/mL.

In the case of `O=C(/C=C/C=C/c1ccc2c(c1)OCO2)N1CCOCC1`, the MIC in assay [1] was greater than 100 µg/mL. In addition, in assay [3], the fold change (FC) is 0. Also, the MEC in assay [4] came to 50 µg/mL.

Regarding `CCC(CO)NC(=O)/C=C/C=C/c1ccc2c(c1)OCO2` (stereo not drawn), the MIC in assay [1] was greater than 100 µg/mL. In assay [3], the fold change (FC) came out at 0. The MEC in assay [4] worked out at 50 µg/mL.

As for `CCCNC(=O)/C=C/C=C/c1ccc2c(c1)OCO2`, in assay [1], the MIC is greater than 100 µg/mL. The fold change (FC) in assay [3] was determined as 0. In addition, in assay [4], the MEC was 50 µg/mL.

As for `O=C(/C=C/C=C/c1ccc2c(c1)OCO2)NCC(O)c1ccccc1` (stereo not drawn), in assay [1], the MIC was greater than 100 µg/mL. In addition, in assay [2], the PF was 140 and the logPF came to 2.15. Also, the fold change (FC) in assay [3] turned out to be 4. Further, the MEC in assay [4] was determined as 50 µg/mL.

`O=C(/C=C/C=C/c1ccc2c(c1)OCO2)Nc1ccc(NC(=O)c2ccccc2)cc1`: in assay [1], the MIC was greater than 100 µg/mL. In assay [2], the PF turned out to be 300 and the logPF came out at 2.48. Besides, the fold change (FC) in assay [3] is 2. Besides, the MEC in assay [4] stood at 3.12 µg/mL.

Regarding `O=C(/C=C/C=C/c1ccc2c(c1)OCO2)Nc1ccc2ncsc2c1`, the MIC in assay [1] was greater than 100 µg/mL. For the same compound, in assay [2], the PF stood at 300 and the logPF was found to be 2.48. Moreover, the fold change (FC) in assay [3] came to 2. The MEC in assay [4] was determined as 3.12 µg/mL.

In the case of `N#Cc1cccc(NC(=O)/C=C/C=C/c2ccc3c(c2)OCO3)c1`, the MIC in assay [1] is greater than 100 µg/mL. Further, in assay [2], the PF was determined as 660 and the logPF amounted to 2.82. In addition, in assay [3], the fold change (FC) stood at 8. Further, the MEC in assay [4] is 50 µg/mL.

For the compound `CC(O)CCNC(=O)/C=C/C=C/c1ccc2c(c1)OCO2` (stereo not drawn), the MIC in assay [1] was greater than 100 µg/mL. In assay [2], the PF was 60 and the logPF came to 1.78. The fold change (FC) in assay [3] turned out to be 2. The MEC in assay [4] worked out at 25 µg/mL.

As to `CC(=O)Nc1ccccc1NC(=O)/C=C/C=C/c1ccc2c(c1)OCO2`, the MIC in assay [1] is greater than 100 µg/mL. In assay [2], the PF turned out to be 260 and the logPF came out at 2.42. In assay [3], the fold change (FC) was 4. Further, in assay [4], the MEC came out at 25 µg/mL.

As for `O=C(/C=C/C=C/c1ccc2c(c1)OCO2)Nc1nc2ccccc2s1`, the MIC in assay [1] is greater than 100 µg/mL. Also, in assay [2], the PF was found to be 200 and the logPF was 2.3. In addition, the fold change (FC) in assay [3] amounted to 2. In addition, the MEC in assay [4] came to 6.25 µg/mL.

On to `CCC(CC)NC(=O)/C=C/C=C/c1ccc2c(c1)OCO2`, for which, in assay [2], the PF worked out at 60 and the logPF turned out to be 1.78. For the same compound, in assay [3], the fold change (FC) stood at 2.

As for `CC(=O)Nc1cccc(NC(=O)/C=C/C=C/c2ccc3c(c2)OCO3)c1`, the MIC in assay [1] was greater than 100 µg/mL. In addition, in assay [2], the PF was 320 and the logPF was 2.51. Moreover, the fold change (FC) in assay [3] came to 4. Also, the MEC in assay [4] was 12.5 µg/mL.

In the case of `O=C(/C=C/C=C/c1ccc2c(c1)OCO2)Nc1ccc(CO)cc1`, in assay [1], the MIC is greater than 100 µg/mL. Further, in assay [2], the PF was 200 and the logPF stood at 2.3. In assay [3], the fold change (FC) is 2. Moreover, the MEC in assay [4] was 6.25 µg/mL.
